According to ChEMBL document CHEMBL1944590, “Synthesis of 3-phenylsulfonylmethyl cyclohexylaminobenzamide-derived antagonists of CC chemokine receptor 2 (CCR2)” (Bioorg Med Chem Lett, 2012):
Blank lines part the entries; values can stand above or below the molecule they belong to. Calls of active or inactive are those of the source. The rule behind the calls is not given here.

Assays:
[1] = target: T1, C-C chemokine receptor type 2 (Homo sapiens, UniProt P41597); experiment: Displacement of [125I]MCP-1 from CCR2 in human PMBC
Target sequence in this assay (P41597 whole entry): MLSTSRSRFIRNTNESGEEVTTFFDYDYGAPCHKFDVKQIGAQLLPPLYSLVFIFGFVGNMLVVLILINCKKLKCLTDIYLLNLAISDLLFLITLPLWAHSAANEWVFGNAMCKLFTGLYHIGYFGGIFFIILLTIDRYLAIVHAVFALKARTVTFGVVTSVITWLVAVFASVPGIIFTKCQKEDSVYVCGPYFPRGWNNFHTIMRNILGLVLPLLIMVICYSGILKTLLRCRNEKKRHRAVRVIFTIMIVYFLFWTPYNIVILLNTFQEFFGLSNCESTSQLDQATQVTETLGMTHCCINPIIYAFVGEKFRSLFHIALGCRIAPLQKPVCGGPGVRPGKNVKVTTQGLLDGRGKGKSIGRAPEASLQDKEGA

[2] = target: T1, C-C chemokine receptor type 2; experiment: Displacement of [125I]MCP-1 from CCR2 in human PMBC up to 2400 nM
In short: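 Competition binding against [¹²⁵I]MCP-1 using human peripheral blood mononuclear cells at room temperature. IC50 typically given as the mean of two determinations (± standard deviation).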
Target sequence in this assay (P41597 whole entry, looked up): as the sequence (P41597 whole entry) above

[3] = Metabolic stability of the compound in rat liver microsomes assessed as compound remaining at 0.5 uM aftet 10 mins; format: ADME, Microsome; conditions: read-out: Stability
In short: (§1)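 Test compound at 0.5 μM initial concentration incubated 10 min with human, rat or mouse liver microsomes. Stability expressed as percentage of parent compound remaining at the end of incubation.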

[4] = Metabolic stability of the compound in mouse liver microsomes assessed as compound remaining at 0.5 uM aftet 10 mins; format: ADME, Microsome; conditions: read-out: Stability; in short: as §1
[5] = Metabolic stability of the compound in human liver microsomes assessed as compound remaining at 0.5 uM aftet 10 mins; format: ADME, Microsome; conditions: read-out: Stability; in short: as §1
[6] = target: C-C chemokine receptor type 5 (Homo sapiens, UniProt P51681); experiment: Displacement of [125I]MIP-1beta from CCR5
[7] = target: T1, C-C chemokine receptor type 2; experiment: Displacement of [125I]MCP-1 from CCR2 in human THP1 cells; format: cell-based, THP-1
In short: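 Competition binding against [¹²⁵I]MCP-1 using THP-1 cells in place of peripheral blood mononuclear cells. IC50 typically given as the mean of two determinations.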
Target sequence in this assay (P41597 whole entry): as above

Homo sapiens = organism: Homo sapiens; experiment: Selectivity ratio of IC50 for CCR5 to IC50 for human CCR2

Chain of C-C chemokine receptor type 5 (P51681 whole entry): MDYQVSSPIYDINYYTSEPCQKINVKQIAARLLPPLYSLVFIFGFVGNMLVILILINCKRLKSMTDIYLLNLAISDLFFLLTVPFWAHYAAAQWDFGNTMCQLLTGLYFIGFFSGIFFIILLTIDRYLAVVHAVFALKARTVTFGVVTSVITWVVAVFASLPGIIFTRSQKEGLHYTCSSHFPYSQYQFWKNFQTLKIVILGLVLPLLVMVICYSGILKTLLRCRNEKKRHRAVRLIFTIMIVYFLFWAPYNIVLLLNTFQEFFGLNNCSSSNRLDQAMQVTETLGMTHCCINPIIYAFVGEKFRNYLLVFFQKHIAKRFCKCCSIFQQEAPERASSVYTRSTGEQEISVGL

IC50 [1]: 0.079 µM
SMILES: CC(C)N(C)[C@@H]1CC[C@H](NC(=O)CNC(=O)c2cccc(C(F)(F)F)c2)C[C@@H]1CS(=O)(=O)c1ccccc1

IC50 [1]: 0.0052 µM
SMILES: CC(C)N[C@@H]1CC[C@H](NC(=O)CNC(=O)c2cccc(C(F)(F)F)c2)[C@H](CS(=O)(=O)c2ccccc2)C1

IC50 [1]: 3.7 µM
SMILES: N[C@@H]1CC[C@H](NC(=O)CNC(=O)c2cccc(C(F)(F)F)c2)C[C@H]1CS(=O)(=O)c1ccccc1

IC50 [1]: 0.31 µM
SMILES: CC(C)N[C@@H]1CC[C@H](NC(=O)CNC(=O)c2cccc(C(F)(F)F)c2)C[C@H]1CS(=O)(=O)c1ccccc1

IC50 [1]: 2.9 µM
SMILES: CC(C)N(C)[C@@H]1CC[C@H](NC(=O)CNC(=O)c2cccc(C(F)(F)F)c2)C[C@H]1CS(=O)(=O)c1ccccc1

IC50 [1]: 4.1 µM
SMILES: N[C@H]1CC[C@@H](NC(=O)CNC(=O)c2cccc(C(F)(F)F)c2)CC1

IC50 [1]: 0.57 µM
SMILES: CC(C)N[C@H]1CC[C@@H](NC(=O)CNC(=O)c2cccc(C(F)(F)F)c2)CC1

IC50 [1]: 0.072 µM
SMILES: CC(C)N(C)[C@H]1CC[C@@H](NC(=O)CNC(=O)c2cccc(C(F)(F)F)c2)CC1

inhibition [2]: inactive
SMILES: CC(C)N(C)[C@H]1CC[C@@H](NC(=O)CNC(=O)c2cccc(C(F)(F)F)c2)C[C@H]1CS(=O)(=O)c1ccccc1

remaining at 10 min, 0.5 µM [3]: 3.9% | remaining at 10 min, 0.5 µM [4]: 4.3% | IC50 [1]: 0.13 µM | remaining at 10 min, 0.5 µM [5]: 4.4%
SMILES: CN(C)[C@@H]1CC[C@H](NC(=O)CNC(=O)c2cccc(C(F)(F)F)c2)C[C@@H]1CS(=O)(=O)c1ccccc1 (racemic)

IC50 [1]: 0.37 µM
SMILES: CCCN(C)[C@@H]1CC[C@H](NC(=O)CNC(=O)c2cccc(C(F)(F)F)c2)C[C@@H]1CS(=O)(=O)c1ccccc1 (racemic)

IC50 [1]: 0.34 µM
SMILES: O=C(CNC(=O)c1cccc(C(F)(F)F)c1)N[C@H]1CC[C@@H](N2CCCCC2)[C@@H](CS(=O)(=O)c2ccccc2)C1 (racemic)

IC50 [6]: 7.3 µM | remaining at 10 min, 0.5 µM [3]: 71% | remaining at 10 min, 0.5 µM [4]: 87% | remaining at 10 min, 0.5 µM [5]: 70%
SMILES: N[C@@H]1CC[C@H](NC(=O)CNC(=O)c2cc(C(F)(F)F)ccc2NC(=O)N2CCC2)C[C@@H]1CS(=O)(=O)c1ccccc1 (racemic)

IC50 [7]: 0.012 µM
SMILES: CCN[C@@H]1CC[C@H](NC(=O)CNC(=O)c2cc(C(F)(F)F)ccc2NC(=O)N2CCC2)C[C@@H]1CS(=O)(=O)c1ccccc1 (racemic)

IC50 [6]: 0.81 µM | Ratio IC50 (Homo sapiens): > 100 | IC50 [7]: 0.0066 µM
SMILES: CC(C)N[C@@H]1CC[C@H](NC(=O)CNC(=O)c2cc(C(F)(F)F)ccc2NC(=O)N2CCC2)C[C@@H]1CS(=O)(=O)c1ccccc1 (racemic)

IC50 [7]: 0.034 µM
SMILES: CC(C)N(C)[C@@H]1CC[C@H](NC(=O)CNC(=O)c2cc(C(F)(F)F)ccc2NC(=O)N2CCC2)C[C@@H]1CS(=O)(=O)c1ccccc1 (racemic)

IC50 [7]: 0.089 µM
SMILES: CC(C)N(C)[C@@H]1CC[C@H](NC(=O)CNC(=O)c2cccc(C(F)(F)F)c2)C[C@@H]1CS(=O)(=O)c1ccccc1 (racemic)

IC50 [1]: 0.037 µM
SMILES: N[C@@H]1CC[C@H](NC(=O)CNC(=O)c2cccc(C(F)(F)F)c2)[C@H](CS(=O)(=O)c2ccccc2)C1 (racemic)

remaining at 10 min, 0.5 µM [3]: 57% | remaining at 10 min, 0.5 µM [4]: 96% | IC50 [1]: 0.059 µM | remaining at 10 min, 0.5 µM [5]: 100%
SMILES: N[C@@H]1CC[C@H](NC(=O)CNC(=O)c2cccc(C(F)(F)F)c2)C[C@@H]1CS(=O)(=O)c1ccccc1 (racemic)

remaining at 10 min, 0.5 µM [3]: 0.9% | remaining at 10 min, 0.5 µM [4]: 9.6% | IC50 [1]: 0.012 µM | remaining at 10 min, 0.5 µM [5]: 4.4%
SMILES: CC(C)N[C@@H]1CC[C@H](NC(=O)CNC(=O)c2cccc(C(F)(F)F)c2)C[C@@H]1CS(=O)(=O)c1ccccc1 (racemic)

IC50 [1]: 0.18 µM
SMILES: CN[C@@H]1CC[C@H](NC(=O)CNC(=O)c2cccc(C(F)(F)F)c2)C[C@@H]1CS(=O)(=O)c1ccccc1 (racemic)

remaining at 10 min, 0.5 µM [3]: 23% | remaining at 10 min, 0.5 µM [4]: 25% | IC50 [1]: 0.027 µM | remaining at 10 min, 0.5 µM [5]: 24%
SMILES: CCN[C@@H]1CC[C@H](NC(=O)CNC(=O)c2cccc(C(F)(F)F)c2)C[C@@H]1CS(=O)(=O)c1ccccc1 (racemic)

remaining at 10 min, 0.5 µM [3]: 8% | remaining at 10 min, 0.5 µM [4]: 28% | IC50 [1]: 0.054 µM | remaining at 10 min, 0.5 µM [5]: 11%
SMILES: CCCN[C@@H]1CC[C@H](NC(=O)CNC(=O)c2cccc(C(F)(F)F)c2)C[C@@H]1CS(=O)(=O)c1ccccc1 (racemic)

IC50 [1]: 0.034 µM
SMILES: O=C(CNC(=O)c1cccc(C(F)(F)F)c1)N[C@H]1CC[C@@H](NC2CCC2)[C@@H](CS(=O)(=O)c2ccccc2)C1 (racemic)
